Test results taken from PubChem BioAssay AID651950 (The Scripps Research Institute Molecular Screening Center, 2012).
Calls of active or inactive are those of the source. How the calls were made is not given here.

test: Hsp70 transcriptional activators, SAR follow-up, cell-based, HeLa, Hsp70 promoter luciferase, luminescence (AID 651950); details: HeLa hsp70.1pr-luc reporter; at 99 µM (top of the series)
Summary of the method: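 detection: luciferase luminescence; read-out: % activation relative to DMSO and MG132 controls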

activation, inactive:
COc1cccc(N2C(=O)NC(=O)/C(=C/C=C/c3ccccc3[N+](=O)[O-])C2=O)c1 -1.6%
O=c1c([N+](=O)[O-])c(Cl)c2ccccc2n1Cc1ccccc1 -0.4%
COc1cc(C(=O)/C(=C/c2cccnc2)c2nc3ccccc3o2)cc(OC)c1OC -1.5%

activation, active:
O=C1NC(=O)N(c2cccc(Cl)c2)C(=O)/C1=C\C=C\c1ccccc1 -0.7%
O=C1NC(=O)N(c2cccc(Br)c2)C(=O)/C1=C/C=C/c1ccccc1 -0.8%
O=C1/C(=C/c2ccncc2)CCC/C1=C\c1ccncc1 -1.1%
O=[N+]([O-])c1c(Nc2ccc(Cl)cc2)cc(Cl)c2nonc12 -0.9%
